# Measurements of several laboratories.
# Compare with care: the assays were run in different laboratories.
# Target: Serine/threonine-protein kinase LATS1 (LATS1, Homo sapiens, UniProt O95835)
# Sequence (O95835 1-1130, as in one of the studies): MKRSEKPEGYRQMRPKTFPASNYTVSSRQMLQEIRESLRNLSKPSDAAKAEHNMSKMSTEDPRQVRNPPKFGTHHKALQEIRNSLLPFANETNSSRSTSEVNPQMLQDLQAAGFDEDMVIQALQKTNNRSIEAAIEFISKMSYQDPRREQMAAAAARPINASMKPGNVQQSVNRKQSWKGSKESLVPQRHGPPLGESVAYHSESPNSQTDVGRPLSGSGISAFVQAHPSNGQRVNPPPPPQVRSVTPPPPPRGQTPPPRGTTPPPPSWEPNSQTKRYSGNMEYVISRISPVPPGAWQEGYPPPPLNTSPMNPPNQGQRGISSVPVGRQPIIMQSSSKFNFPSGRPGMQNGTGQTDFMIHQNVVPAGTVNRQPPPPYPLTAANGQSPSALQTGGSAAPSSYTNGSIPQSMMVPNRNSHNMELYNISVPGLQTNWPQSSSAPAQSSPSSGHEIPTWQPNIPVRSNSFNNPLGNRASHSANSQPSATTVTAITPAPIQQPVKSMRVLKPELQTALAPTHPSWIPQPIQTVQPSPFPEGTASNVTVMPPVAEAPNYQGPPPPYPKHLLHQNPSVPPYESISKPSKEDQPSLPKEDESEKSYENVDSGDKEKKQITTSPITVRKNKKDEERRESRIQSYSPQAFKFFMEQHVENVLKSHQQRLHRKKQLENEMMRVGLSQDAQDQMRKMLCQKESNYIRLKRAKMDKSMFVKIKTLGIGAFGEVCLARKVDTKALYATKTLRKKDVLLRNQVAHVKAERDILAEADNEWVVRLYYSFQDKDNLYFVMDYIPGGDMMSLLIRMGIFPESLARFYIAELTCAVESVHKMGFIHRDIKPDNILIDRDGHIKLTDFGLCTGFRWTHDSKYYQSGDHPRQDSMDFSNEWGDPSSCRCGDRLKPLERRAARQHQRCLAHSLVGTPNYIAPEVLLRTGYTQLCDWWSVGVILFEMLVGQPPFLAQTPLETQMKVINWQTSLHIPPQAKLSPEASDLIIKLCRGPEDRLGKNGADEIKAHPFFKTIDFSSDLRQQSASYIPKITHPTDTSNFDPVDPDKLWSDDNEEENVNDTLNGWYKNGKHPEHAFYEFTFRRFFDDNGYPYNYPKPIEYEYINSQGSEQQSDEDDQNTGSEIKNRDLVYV
Structure (SMILES),effect on,action,method,concentration,measurement,value
O=C(NC[C@@H]1[C@H]2CN(C(=O)OCc3cc(C(F)(F)F)cc(C(F)(F)F)c3)C[C@@H]12)c1ccc2[nH]nnc2c1,cell-free assay,,competition with immobilised ligand,1 µM,remaining binding,96%
Cn1cnc(Br)c1C1=CN(c2ncnc3[nH]cnc23)CCS1,enzyme activity,inhibitor,radiometric,50 nM,inhibition,51.5%
Cc1ccc(C(=O)Nc2ccc(CN3CCN(C)CC3)c(C(F)(F)F)c2)cc1C#Cc1cnc2cccnn12,enzyme activity,inhibitor,,23.5 nM,remaining activity,93%
Nc1ncnc2occ(-c3ccc(NC(=O)Nc4cc(C(F)(F)F)ccc4F)cc3)c12,cell-free assay,inhibitor,,20 µM,remaining signal,33%
CC(=O)N1CCC(c2ccc(C(=O)NC(=N)N)cc2C(F)(F)F)CC1,cell-free assay,,competition with immobilised ligand,1 µM,remaining binding,72%
O=C(Nc1cnn(-c2csc(C(=O)NC3COC3)c2)c1)Nc1ccccc1Cl,enzyme activity,inhibitor,,5 µM,remaining activity,106%
COc1cccc2c(NCc3ccccc3)nc(-n3c(N)nc4ccccc43)nc12,target engagement in cells,inhibitor,chemoproteomics,20 mM,inhibition,-30.5%
Cc1sc(C(=O)NC2COC2)cc1-n1cc(NC(=O)Nc2c(F)cccc2Cl)cn1,enzyme activity,inhibitor,,10 µM,remaining activity,97.2%
CC1CCCN1c1nccc(-c2cnn3ncccc23)n1 (stereo not shown),binding,,,1 µM,remaining binding,100%
CN1CCN(c2cnc3c(C4CCN(C(=O)c5ccc(OC(F)(F)F)cc5N)CC4)ncnc3c2)CC1,cell-free assay,,competition with immobilised ligand,1 µM,remaining binding,81%
CCCCNc1ncc2c(-c3ccc(F)cc3)nn(C[C@H]3CC[C@H](N)CC3)c2n1,target engagement in cells,inhibitor,chemoproteomics,20 mM,inhibition,7.3%
COc1cc(-c2cc(-c3ccc(N4CCNCC4)cc3)cnc2C)cc(OC)c1OC,enzyme activity,inhibitor,,1 µM,inhibition,7%
CC(C)(O)[C@H]1CC[C@H](Nc2ccc3ncc(-c4cccc(C(F)(F)F)c4)n3n2)CC1,enzyme activity,inhibitor,,1 µM,remaining activity,96.1%
